Among the data in ChEMBL document CHEMBL1124034, “Adenosine deaminase inhibitors. Synthesis and biological activity of deaza analogues of erythro-9-(2-hydroxy-3-nonyl)adenine” (J Med Chem, 1988) are IC50 and Ki values, retold here.

For assay [1], the system named is P388. Nature of the assay: In vitro antitumor activity against murine P388 cell line at 72 h. The class given is functional. As to conditions: Mus musculus, P388, 72 h; read-out: ID50 (the source's name).
For assay [2], the system named is HeLa. The experiment in a line: In vitro antitumor activity against human HeLa cell line at 144 h. It counts as functional. As to conditions: read-out: ID50 (the source's name). The method in brief: (§1)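 Human HeLa (cervix carcinoma) and KB (oral epidermoid carcinoma) monolayers in Eagle's MEM with nonessential amino acids, Earle's BSS, 10% fetal calf serum and penicillin/streptomycin/kanamycin. Exponentially growing cells (5×10^5) were exposed to varying drug concentrations for 72 or 144 h and counted by Coulter counter. ID50 is the concentration giving 50% growth inhibition versus untreated controls.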

Assay [3] has as its system KB. Nature of the assay: In vitro antitumor activity against human KB cell line at 72 h. The class given is functional. As to conditions: read-out: ID50 (the source's name). The method in brief: as §1
In assay [4] the test system is P388. Nature of the assay: In vitro antitumor activity against murine doxorubicin resistant P388 cell line at 72 h. As to conditions: Mus musculus, P388, 72 h; read-out: ID50 (the source's name). The class given is functional.
The target in assay [5] is T1, Adenosine deaminase (Homo sapiens, UniProt P00813).
T1 sequence (P00813 whole entry): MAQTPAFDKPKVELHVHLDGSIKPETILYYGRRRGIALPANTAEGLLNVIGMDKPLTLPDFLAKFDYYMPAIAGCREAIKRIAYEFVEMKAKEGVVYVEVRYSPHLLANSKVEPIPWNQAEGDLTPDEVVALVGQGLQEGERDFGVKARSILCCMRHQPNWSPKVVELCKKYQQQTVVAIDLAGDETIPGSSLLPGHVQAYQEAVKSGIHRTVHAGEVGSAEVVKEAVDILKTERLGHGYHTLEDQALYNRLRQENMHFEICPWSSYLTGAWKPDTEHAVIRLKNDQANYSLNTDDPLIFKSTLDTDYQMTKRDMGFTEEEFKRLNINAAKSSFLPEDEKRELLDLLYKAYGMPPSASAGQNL
The experiment in a line: Inhibition constant (Ki) against Human erythrocyte adenosine deaminase.

In assay [6] the test system is KB. Nature of the assay: In vitro antitumor activity against human KB cell line at 144 h. It counts as functional. As to conditions: read-out: ID50 (the source's name). The method in brief: as §1
For assay [7], the system named is HeLa. The experiment in a line: In vitro antitumor activity against human HeLa cell line at 72 h. The class given is functional. As to conditions: read-out: ID50 (the source's name). The method in brief:
as §1

Assay [8] relates to L1210. Nature of the assay: In vitro antitumor activity against murine L1210 cell line at 72 h. It counts as functional. As to conditions: Mus musculus, L1210, 72 h; read-out: ID50 (the source's name).
In assay [9] the target is T2, Adenosine deaminase (Bos taurus, UniProt P56658).
T2 sequence (P56658 whole entry): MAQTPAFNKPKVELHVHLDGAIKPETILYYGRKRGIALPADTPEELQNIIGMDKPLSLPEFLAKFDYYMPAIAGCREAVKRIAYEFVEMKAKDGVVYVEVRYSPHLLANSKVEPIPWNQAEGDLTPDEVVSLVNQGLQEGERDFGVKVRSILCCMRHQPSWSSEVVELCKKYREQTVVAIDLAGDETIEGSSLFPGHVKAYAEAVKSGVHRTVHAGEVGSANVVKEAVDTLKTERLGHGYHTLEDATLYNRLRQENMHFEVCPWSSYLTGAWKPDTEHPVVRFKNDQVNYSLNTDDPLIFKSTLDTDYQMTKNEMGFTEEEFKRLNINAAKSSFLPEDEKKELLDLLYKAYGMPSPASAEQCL
The experiment in a line: Inhibition constant (Ki) against calf intestine adenosine deaminase.

The subject of assay [10] is P388. Nature of the assay: In vitro antitumor activity against murine doxorubicin-resistant P388 cell line at 72 h. The class given is functional. As to conditions: Mus musculus, P388, 72 h; read-out: ID50 (the source's name).
The subject of assay [11] is HeLa. Nature of the assay: In vitro antitumor activity against human HeLa cell line at 144 hr. As to conditions: read-out: ID50 (the source's name). It counts as functional. The method in brief: as §1

A word on the Ki: it is a dissociation constant, usually derived from enzyme kinetics or from competition with a known ligand. Low readings indicate a stronger hold on the target, high ones a looser hold on the target. In the case of `CCCCCCC(C(C)O)n1cnc2c(N)ccnc21` (centres undefined), the IC50 came to 98.2 µM in assay [1]; 21.8 µM in [2]; 49.1 µM in [3]; 38.2 µM in assay [4]; 30 µM in assay [6]; 112 µM in assay [7]. For the same molecule, the IC50 in assay [8] turned out to be 49.1 µM. The molecule also came in with a Ki in [5] of 0.12 µM.

With `CCCCCCC(C(C)O)n1cnc2c(N)cccc21` (centres undefined), the IC50 is 62.9 µM in assay [1]; 32.8 µM in assay [3]; 47.9 µM in assay [10]; 18.6 µM in [11]; 30.1 µM in [6]; 38.3 µM in assay [7]. In assay [8], the IC50 turned out to be 26.8 µM. The Ki in assay [9] was 71 µM; in assay [5], 15 µM.

Consider `CCCCCC[C@@H]([C@@H](C)O)n1cnc2c(N)ncnc21` [EHNA], for which the IC50 in assay [1] was determined as 27.2 µM; in assay [2], 23.4 µM; in assay [3], 81.6 µM; in assay [4], 13.4 µM; in [6], 46.3 µM; in assay [7], 179 µM. For the same molecule, the IC50 in [8] was 22.9 µM. In addition, in [5], the Ki was found to be 0.0043 µM.

With `Nc1ncnc2c1ncn2[C@@H]1O[C@H](CO)[C@@H](O)[C@@H]1O` [VIDARABINE], the IC50 in assay [1] stood at 12.7 µM; in assay [3], 89.8 µM; in assay [10] it was 10.8 µM; in assay [11] it was 27.7 µM; in [6], 25.4 µM; in [7], 46 µM. Besides, the IC50 in assay [8] turned out to be 23.6 µM.

For the molecule `CCCCCCC(C(C)O)n1cnc2c(N)nccc21` (centres undefined), the IC50 in [1] amounted to 21.8 µM; in assay [2], 18.6 µM; in [3], 31.9 µM; in assay [4], 19.2 µM; in [6], 5.5 µM; in assay [7] it was 142 µM. Further, the IC50 in assay [8] is 18.6 µM. The Ki in assay [5] was determined as 0.0063 µM.

Turning to `CCCCCCC(C(C)O)n1ccc2c(N)ncnc21` (centres undefined), the IC50 worked out at 20.7 µM in assay [1]; 4.7 µM in assay [2]; 20.7 µM in [3]; 3.8 µM in assay [4]; 8.5 µM in assay [6]; 60.4 µM in assay [7]. For the same molecule, the IC50 in assay [8] is 18.4 µM. In addition, the figures for the Ki in assay [9] and in [5] were 400 µM and 180 µM, respectively.
